Only some compounds are listed: those with a hit (about 1.5% of all), similar ones and a draw of the others.
Runt-CBFb FRET: Runt domain-CBFb interaction inhibition; Cerulean-Runt/Venus-CBFb FRET ratio 530/480, 1 h; inhibition, % at 20 µM; 0.46% of 220,000 active; AID 1496;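 active = inhibition over about 50% at 20 µM in the single-dose screen, limit read from the data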
Target sequence (Q01196 whole entry, looked up, the tested form may be a part): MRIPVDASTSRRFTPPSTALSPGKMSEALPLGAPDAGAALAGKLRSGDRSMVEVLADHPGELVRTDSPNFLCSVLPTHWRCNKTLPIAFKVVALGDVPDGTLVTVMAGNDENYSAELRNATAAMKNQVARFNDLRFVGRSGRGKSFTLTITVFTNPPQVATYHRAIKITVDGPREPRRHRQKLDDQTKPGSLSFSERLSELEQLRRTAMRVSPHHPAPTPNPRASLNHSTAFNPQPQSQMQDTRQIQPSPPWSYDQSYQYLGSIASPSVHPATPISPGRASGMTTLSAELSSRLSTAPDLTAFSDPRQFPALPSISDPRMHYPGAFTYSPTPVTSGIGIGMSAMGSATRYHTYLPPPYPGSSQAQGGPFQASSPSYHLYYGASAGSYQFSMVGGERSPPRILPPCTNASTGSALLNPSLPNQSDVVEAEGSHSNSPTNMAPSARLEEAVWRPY
Target sequence (Q13951 whole entry, looked up, the tested form may be a part): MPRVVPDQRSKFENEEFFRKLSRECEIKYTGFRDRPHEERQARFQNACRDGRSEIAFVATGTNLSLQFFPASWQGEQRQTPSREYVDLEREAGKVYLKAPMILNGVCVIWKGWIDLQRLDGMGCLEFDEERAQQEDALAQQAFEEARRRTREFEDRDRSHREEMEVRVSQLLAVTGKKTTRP
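Buffer or medium: Tris pH 7.5 buffer with BSA. Assay system: Cerulean-labeled Runt domain protein. Amount: each fluorescent fusion protein 100 nM. Read-out basis: loss of energy transfer signal. Incubation: 1 h compound exposure, room temperature. Probe or stimulus: Venus-CBFb binding partner, 100 nM. Detection: FRET, excitation 422 nm, emission at 530 and 480 nm.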
CaV13 FRET inh: Disruptors of the CACNA1D IQ motif to Ca2+-dependent inactivation inhibitor domain association, primary screening, Förster resonance energy transfer in intact living … | HEK cells, CFP/YFP FRET ICDI-IQ, plate reader, 10 min; percent FRET-ratio fall versus neutral wells | inhibition, % at 12.3 µM | 0.098% of 340,000 active;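 active = mean replicate inhibition of at least 30% and at least 1% of replicates passing that level; inconclusive = only one of the two criteria is met; inactive = neither criterion is met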
Hck-Nef inh: blocks Nef-activated human Hck kinase; 0.68% of 220,000 active; AID 463187; P08631; Recombinant Hck-YEEI plus Nef, Z-Lyte FRET kinase assay; inhibition, % at 20 µM;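 active = Hck-Nef kinase inhibition above about 50%, limit read from the data; inactive = inhibition below that limit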
Runt-SMMHC FRET: Runt domain-CBFb-SMMHC interaction inhibition | 0.74% of 220,000 active | Cerulean-Runt/Venus-CBFb-SMMHC FRET ratio 530/480, 1 h | inhibition, % at 20 µM | Q01196+Q13951;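 active = mean inhibition across duplicate retests at 20 µM reaching about 50%, limit read from the data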;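 also: inhibitors lower the FRET ratio by blocking Runt binding to CBFb-SMMHC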
RanGTP-Imp inh: inhibitors of RanGTP-importin-beta interaction, primary screen, biochemical, FRET, CFP-Ran, YFP-importin-beta, homogeneous; AID 2216; inhibition, % (no concentration beside the values); cell-free CFP-Ran/YFP-importin-beta FRET ratio; 1.1% of 300,000 active;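 active = more than half of the replicate wells show a fall in the fluorescence ratio signal beyond about 16%, limit read from the data, passing the limit was not always enough; inconclusive = exactly half of the replicate wells pass the set limit; inactive = fewer than half of replicates pass the limit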
Hck-Nef confirm: Hck-Nef kinase inhibition, confirmation; Recombinant Hck-YEEI:Nef, Z-Lyte FRET kinase assay; shares compounds with Hck-Nef inh; calls only at 10 µM; 28% of 1,300 active;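 active = average inhibition of at least 50%, with Z-scores no higher than 3 in both the phospho-tyrosine peptide and fluorescence counterscreens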
Of the large screens only hits and unclear results are named; the others gave an inactive call (follow-up assays come after a bar, where shown).

CC1CC(C)CN(CCCNC(=O)CCC(=O)N2CC(C)Oc3ccccc32)C1 (stereo unspecified)	CaV13 FRET inh 38, RanGTP-Imp inh inconclusive (no result: Runt-CBFb FRET, Hck-Nef inh, Runt-SMMHC FRET)
CC(C)OCCCn1c(-c2ccco2)nc2nc3ccccc3nc21	Hck-Nef inh 131, RanGTP-Imp inh inconclusive (not shown: Runt-SMMHC FRET)
COc1cc(NC(=S)Nc2cccc(C)n2)cc(OC)c1OC	Hck-Nef inh 97 | Hck-Nef confirm inactive
O=C(O)c1ccccc1-c1ccc(C=c2sc3nc4cc(Br)cnc4n3c2=O)o1	none (no result: Runt-CBFb FRET, Hck-Nef inh, Runt-SMMHC FRET, RanGTP-Imp inh)
COc1ccc(NC(=S)NC(NC(C)=O)C(Cl)(Cl)Cl)c([N+](=O)[O-])c1 (stereo unspecified)	none
CC(C)n1cnc2cc(NCc3ccco3)ccc21	Hck-Nef inh 79 | Hck-Nef confirm inactive
COc1ccccc1N1C(=N)S/C(=C\c2ccc(-c3ccccc3C(=O)O)o2)C1=O	Hck-Nef inh 60 | Hck-Nef confirm active
CCCCCCc1cc2cc(C(=O)NC)c(=N)oc2cc1O	Hck-Nef inh 51, Runt-SMMHC FRET 60, RanGTP-Imp inh 166 (no result: CaV13 FRET inh) | Hck-Nef confirm inactive
COc1ccc(-c2nc(NC(=O)CCNC(=O)c3ccco3)sc2C)cc1	none
Cc1ccc(-c2nc(N/N=C/c3ccccc3[N+](=O)[O-])c3ccccc3n2)cc1	Hck-Nef inh 56 | Hck-Nef confirm inactive
C#CCn1c(=NC(=O)CN2C(=O)CCC2=O)sc2cccc(C)c21	none
CN(C)NC(=S)Nc1ccc2nc(-c3ccccn3)c(-c3ccccn3)nc2c1	RanGTP-Imp inh 48 (no result: CaV13 FRET inh)
CCC(Sc1nc2ccccc2c2nc3ccccc3n12)C(=O)NCc1ccco1 (stereo unspecified)	Hck-Nef inh 70 (no result: CaV13 FRET inh) | Hck-Nef confirm active
Cc1c(NS(=O)(=O)c2cc(Br)cc3c2N(C(=O)C2CC2)CC3)c(=O)n(-c2ccccc2)n1C	none (no result: CaV13 FRET inh)
CCCCc1cc(=O)oc2c(CN3CCCC3)c(O)ccc12	Hck-Nef inh 97, Runt-SMMHC FRET 95 | Hck-Nef confirm inactive
CCc1ccc(NC(=O)C(=O)NNC(=O)c2ccc(OC)cc2)cc1	none (no result: Runt-CBFb FRET, Hck-Nef inh, Runt-SMMHC FRET)
CCOC(=O)CN1C(=O)S/C(=C\c2ccc(-c3cccc(C(=O)O)c3C)o2)C1=O	none (no result: Runt-CBFb FRET, Hck-Nef inh, Runt-SMMHC FRET)
COc1ccc(NC(=O)c2cc3cc(OC)ccc3oc2=N)cc1	none (no result: CaV13 FRET inh)
Cc1ccccc1-n1c(=O)c2ccccc2n2nnnc12	none
CCOC(=O)c1c(C)oc2c1c(C(c1ccncc1)N1CCOCC1)c(O)c1ccccc12 (stereo unspecified)	Hck-Nef inh 117 (no result: RanGTP-Imp inh) | Hck-Nef confirm active
CCCCn1c(N)c(N(CCOC)C(=O)Cn2c(=O)cnc3ccccc32)c(=O)[nH]c1=O	none (no result: Runt-CBFb FRET, Hck-Nef inh, Runt-SMMHC FRET, RanGTP-Imp inh)
Cc1cc(C(=O)COc2cccc3cccnc23)c(C)n1C	RanGTP-Imp inh 90
COc1ccc(OC)c(NC(=O)Cn2cc(C#N)c3cc(Br)ccc32)c1	Hck-Nef inh 69 | Hck-Nef confirm inactive
CC(O)C(C(=O)OCc1ccc([N+](=O)[O-])cc1)N1C(=O)c2ccccc2C1=O (stereo unspecified)	Hck-Nef inh 71 (no result: RanGTP-Imp inh) | Hck-Nef confirm inactive
O=c1[nH]c2ccccc2n1CCCSCCCn1c(=O)[nH]c2ccccc21	none
CCN(CC(=O)Nc1ccc(NC(C)=O)cc1)CC(=O)Nc1cc(C)on1	none (no result: Runt-CBFb FRET, Hck-Nef inh, Runt-SMMHC FRET, RanGTP-Imp inh)
COc1cc(CC(NC(C)=O)C(=O)NC2CCN(C(=O)c3ccc(C)cc3)CC2)cc(OC)c1 (stereo unspecified)	none (no result: Runt-CBFb FRET, Hck-Nef inh, Runt-SMMHC FRET)
CCOc1cccc(/C=N/Nc2ccc(S(=O)(=O)N(CC)CC)cn2)c1O	none
CC(=O)n1cc(Nc2ccc([N+](=O)[O-])cc2)c2ccccc21	Hck-Nef inh 108 | Hck-Nef confirm inactive
Cc1ccc(O)c(NC(=S)NC(=O)/C=C/c2ccco2)c1	Hck-Nef inh 75, RanGTP-Imp inh inconclusive | Hck-Nef confirm active
CC1(C)Cc2nc(N3CCCC3)c(C#N)cc2CO1	Hck-Nef inh 74 | Hck-Nef confirm inactive
COC(=O)C(C#N)c1nc2ccccc2nc1N1CCCC1 (stereo unspecified)	none

High-throughput results from PubChem BioAssay.
